Data published in ChEMBL document CHEMBL3286182, “4-aminoquinolone piperidine amides: noncovalent inhibitors of DprE1 with long residence time and potent antimycobacterial activity” (J Med Chem, 2014).
≈ marks a conversion by molar mass, not a printed value. Calls of active or inactive are those of the source. The rule behind the calls is not given here.

Experiments:
[1] = Solubility of the compound in 0.1 M phosphate buffer at pH 7.4 after 24 hrs by UV and MS analysis; type: physicochemical
[2] = test system: Mycolicibacterium smegmatis; test: Antimicrobial activity against Mycobacterium smegmatis mc2155 at 100 uM; type: functional, organism-based; conditions: str. MC2 155
Escherichia coli [3] = test: Antimicrobial activity against Escherichia coli ARC524 at 100 uM; type: functional, organism-based
Procedure, shortened: (§1)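 Nonmycobacterial panel of Candida albicans, Gram-negative and Gram-positive pathogens.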

Pseudomonas aeruginosa [4] = test: Antimicrobial activity against Pseudomonas aeruginosa ARC545 at 100 uM; type: functional, organism-based; procedure, shortened: as §1
[5] = Cmax in Wistar rat at 10 mg/kg, po; type: ADME, organism-based; parameters: dose 10 mg/kg, route oral; conditions: in vivo
Procedure, shortened: (§2)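 Male Wistar rats given a single dose, 2 mg/kg intravenously or 10 mg/kg orally. Plasma concentration followed over time, n = 2 per compound. Parameters taken from the plasma curves: C0 (iv), Cmax (oral), AUC0−∞, elimination half-life, plasma clearance, Vss and oral bioavailability.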

[6] = Permeability of the compound from apical to basolateral side in human Caco2 cells; type: ADME, cell-based; conditions: Caco-2, read-out: permeability
[7] = test system: Mycobacterium tuberculosis; test: Antimycobacterial activity against Mycobacterium tuberculosis H37Rv under hypoxic condition after 6 days by resazurin assay; type: functional
Cytochrome P450 2C9 = Cytochrome P450 2C9 (Homo sapiens, UniProt P11712); test: Inhibition of CYP2C9 (unknown origin); type: ADME
Chain of Cytochrome P450 2C9 (P11712 whole entry, canonical isoform): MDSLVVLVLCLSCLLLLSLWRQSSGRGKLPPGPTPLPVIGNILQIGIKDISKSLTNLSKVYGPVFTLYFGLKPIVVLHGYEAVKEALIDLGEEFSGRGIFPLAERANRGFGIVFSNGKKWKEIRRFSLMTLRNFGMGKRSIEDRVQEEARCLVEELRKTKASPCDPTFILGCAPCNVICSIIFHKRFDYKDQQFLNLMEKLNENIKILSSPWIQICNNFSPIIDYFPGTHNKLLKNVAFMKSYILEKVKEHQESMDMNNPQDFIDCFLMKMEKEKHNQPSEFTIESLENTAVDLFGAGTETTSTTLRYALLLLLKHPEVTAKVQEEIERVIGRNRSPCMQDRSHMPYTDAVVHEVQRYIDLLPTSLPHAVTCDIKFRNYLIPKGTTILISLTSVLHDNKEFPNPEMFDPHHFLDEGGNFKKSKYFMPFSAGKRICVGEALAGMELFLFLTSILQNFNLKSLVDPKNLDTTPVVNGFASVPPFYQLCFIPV
Procedure, shortened: (§3)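 CYP inhibition IC50 measured on isoforms CYP3A4, CYP2D6, CYP2C9, CYP2C19 and CYP1A2.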

[8] = AUC (0 to infinity) in Wistar rat at 2 mg/kg, iv; type: ADME, organism-based; parameters: dose 2 mg/kg, route intravenous, time infinity; conditions: plasma; procedure, shortened: as §2
[9] = Permeability of the compound from basolateral to apical side in human Caco2 cells; type: ADME, cell-based; conditions: Caco-2, read-out: permeability
Cytochrome P450 3A4 = Cytochrome P450 3A4 (Homo sapiens, UniProt P08684); test: Inhibition of CYP3A4 (unknown origin); type: ADME; procedure, shortened: as §3
Chain of Cytochrome P450 3A4 (P08684 whole entry): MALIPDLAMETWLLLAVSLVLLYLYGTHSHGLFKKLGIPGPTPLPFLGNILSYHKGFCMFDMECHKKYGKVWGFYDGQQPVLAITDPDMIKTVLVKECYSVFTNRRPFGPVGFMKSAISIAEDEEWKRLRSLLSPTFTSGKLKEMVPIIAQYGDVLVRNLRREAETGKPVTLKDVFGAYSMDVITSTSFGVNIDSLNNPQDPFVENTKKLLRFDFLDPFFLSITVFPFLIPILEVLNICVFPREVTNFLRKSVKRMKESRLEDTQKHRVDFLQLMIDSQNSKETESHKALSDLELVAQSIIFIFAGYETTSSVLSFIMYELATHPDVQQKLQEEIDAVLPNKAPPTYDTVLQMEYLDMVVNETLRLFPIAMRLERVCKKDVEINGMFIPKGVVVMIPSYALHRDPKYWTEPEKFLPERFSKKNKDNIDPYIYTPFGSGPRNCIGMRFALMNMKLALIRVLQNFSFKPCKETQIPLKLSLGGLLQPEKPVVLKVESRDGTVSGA

Pseudomonas aeruginosa [10] = test: Antimicrobial activity against Pseudomonas aeruginosa ARC546 at 100 uM; type: functional, organism-based; procedure, shortened: as §1
[11] = target: Voltage-gated inwardly rectifying potassium channel KCNH2 (Homo sapiens, UniProt Q12809); test: Inhibition of human ERG by medium-throughput electrophysiology
Chain of Voltage-gated inwardly rectifying potassium channel KCNH2 (Q12809 whole entry): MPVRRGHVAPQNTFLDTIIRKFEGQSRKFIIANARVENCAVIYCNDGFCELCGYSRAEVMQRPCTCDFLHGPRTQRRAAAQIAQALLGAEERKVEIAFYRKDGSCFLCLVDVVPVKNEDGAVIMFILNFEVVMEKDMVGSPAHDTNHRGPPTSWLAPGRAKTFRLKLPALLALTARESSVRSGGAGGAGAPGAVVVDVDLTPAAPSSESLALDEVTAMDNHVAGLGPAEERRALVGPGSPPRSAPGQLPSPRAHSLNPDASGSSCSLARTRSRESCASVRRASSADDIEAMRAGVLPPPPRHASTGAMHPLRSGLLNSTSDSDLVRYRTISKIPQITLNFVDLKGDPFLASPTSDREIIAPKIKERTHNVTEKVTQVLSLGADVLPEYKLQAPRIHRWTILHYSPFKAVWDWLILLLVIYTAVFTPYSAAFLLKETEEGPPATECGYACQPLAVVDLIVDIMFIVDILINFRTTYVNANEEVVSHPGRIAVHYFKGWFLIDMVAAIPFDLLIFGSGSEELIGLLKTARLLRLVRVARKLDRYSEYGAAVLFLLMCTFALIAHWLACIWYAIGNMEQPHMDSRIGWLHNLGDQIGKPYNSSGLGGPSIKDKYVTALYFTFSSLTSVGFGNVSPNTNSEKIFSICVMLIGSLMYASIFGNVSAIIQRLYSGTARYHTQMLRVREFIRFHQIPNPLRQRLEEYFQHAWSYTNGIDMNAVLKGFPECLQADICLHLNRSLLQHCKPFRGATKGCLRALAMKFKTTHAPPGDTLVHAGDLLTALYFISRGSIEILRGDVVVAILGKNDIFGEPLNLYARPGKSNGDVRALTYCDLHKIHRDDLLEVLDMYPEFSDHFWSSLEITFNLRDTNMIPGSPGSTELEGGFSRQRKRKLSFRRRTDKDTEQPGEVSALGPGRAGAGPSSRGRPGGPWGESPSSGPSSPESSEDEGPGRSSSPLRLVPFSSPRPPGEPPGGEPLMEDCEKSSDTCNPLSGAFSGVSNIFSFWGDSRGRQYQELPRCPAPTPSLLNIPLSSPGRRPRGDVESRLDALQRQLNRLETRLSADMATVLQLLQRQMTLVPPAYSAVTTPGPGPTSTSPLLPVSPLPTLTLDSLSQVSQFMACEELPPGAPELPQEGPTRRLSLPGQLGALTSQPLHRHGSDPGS

[12] = test system: Mycolicibacterium smegmatis; test: Antimicrobial activity against Mycobacterium smegmatis ATCC 607 at 100 uM; type: functional, organism-based
[13] = Initial plasma concentration in Wistar rat at 2 mg/kg, iv; type: ADME, organism-based; parameters: dose 2 mg/kg, route intravenous; procedure, shortened: as §2
[14] = Cytotoxicity against human A549 cells after 72 hrs by resazurin based fluorescence assay; type: cell-based; conditions: read-out: MIC
Procedure, shortened: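 Cytotoxicity read as MMIC, the MIC on the A549 cell line.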

Cytochrome P450 2D6 = Cytochrome P450 2D6 (Homo sapiens, UniProt P10635); test: Inhibition of CYP2D6 (unknown origin); type: ADME; procedure, shortened: as §3
Chain of Cytochrome P450 2D6 (P10635 whole entry): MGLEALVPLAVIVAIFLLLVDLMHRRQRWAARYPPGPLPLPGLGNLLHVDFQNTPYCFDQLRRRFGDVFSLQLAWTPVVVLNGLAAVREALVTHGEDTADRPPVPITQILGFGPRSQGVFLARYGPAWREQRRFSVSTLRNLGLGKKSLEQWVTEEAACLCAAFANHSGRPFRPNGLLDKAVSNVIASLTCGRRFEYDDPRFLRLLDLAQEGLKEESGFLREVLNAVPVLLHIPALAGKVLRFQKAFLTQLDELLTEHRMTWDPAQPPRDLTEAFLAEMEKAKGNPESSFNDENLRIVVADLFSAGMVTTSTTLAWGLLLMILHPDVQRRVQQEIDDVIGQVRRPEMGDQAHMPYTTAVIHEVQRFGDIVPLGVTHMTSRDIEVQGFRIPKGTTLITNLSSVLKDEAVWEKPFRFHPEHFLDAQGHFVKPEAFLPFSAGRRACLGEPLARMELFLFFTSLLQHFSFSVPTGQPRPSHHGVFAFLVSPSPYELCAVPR

[15] = AUC (0 to infinity) in Wistar rat at 10 mg/kg, po; type: ADME, organism-based; parameters: time infinity, dose 10 mg/kg, route oral; conditions: plasma; procedure, shortened: as §2
Haemophilus influenzae [16] = test: Antimicrobial activity against Haemophilus influenzae ARC446 at 100 uM; type: functional, organism-based; procedure, shortened: as §1
Adenosine receptor A1 = target: T1, Adenosine receptor A1 (Homo sapiens, UniProt P30542); test: Inhibition of adenosine A1 receptor (unknown origin)
T1 sequence (P30542 whole entry): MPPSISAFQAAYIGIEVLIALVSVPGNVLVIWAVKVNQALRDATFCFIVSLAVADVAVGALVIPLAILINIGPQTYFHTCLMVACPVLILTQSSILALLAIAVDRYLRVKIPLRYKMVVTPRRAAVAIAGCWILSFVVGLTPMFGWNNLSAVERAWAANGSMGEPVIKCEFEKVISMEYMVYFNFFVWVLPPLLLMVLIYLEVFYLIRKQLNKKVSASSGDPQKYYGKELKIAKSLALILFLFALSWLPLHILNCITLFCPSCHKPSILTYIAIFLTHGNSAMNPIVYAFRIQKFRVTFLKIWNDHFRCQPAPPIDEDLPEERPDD
Procedure, shortened: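 Secondary pharmacology panel of binding, enzyme and functional assays covering 24 molecular targets. Activity recorded as a defined Ki/IC50/EC50.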

[17] = Oral bioavailability in Wistar rat at 10 mg/kg; type: ADME, organism-based; conditions: in vivo; procedure, shortened: as §2
[18] = Clearance in Wistar rat at 2 mg/kg, iv; type: ADME, organism-based; parameters: dose 2 mg/kg, route intravenous; conditions: in vivo; procedure, shortened: as §2
Cytochrome P450 1A2 = target: T2, Cytochrome P450 1A2 (Homo sapiens, UniProt P05177); test: Inhibition of CYP1A2 (unknown origin); type: ADME; procedure, shortened: as §3
T2 sequence (P05177 whole entry): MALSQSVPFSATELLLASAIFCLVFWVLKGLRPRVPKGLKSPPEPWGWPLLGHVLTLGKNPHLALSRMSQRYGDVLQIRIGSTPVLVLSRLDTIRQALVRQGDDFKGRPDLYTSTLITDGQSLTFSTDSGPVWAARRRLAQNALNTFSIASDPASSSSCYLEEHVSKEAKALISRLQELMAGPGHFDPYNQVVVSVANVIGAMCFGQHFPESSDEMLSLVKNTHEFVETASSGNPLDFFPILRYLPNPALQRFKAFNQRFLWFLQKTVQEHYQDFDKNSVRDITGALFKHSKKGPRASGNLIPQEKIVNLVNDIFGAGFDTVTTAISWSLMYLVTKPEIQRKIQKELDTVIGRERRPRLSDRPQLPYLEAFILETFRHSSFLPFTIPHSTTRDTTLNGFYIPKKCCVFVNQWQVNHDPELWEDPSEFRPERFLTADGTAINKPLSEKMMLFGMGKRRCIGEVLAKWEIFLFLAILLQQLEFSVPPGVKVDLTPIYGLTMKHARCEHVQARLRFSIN

[19] = Elimination half life in Wistar rat at 10 mg/kg, po; type: ADME, organism-based; parameters: dose 10 mg/kg, route oral; conditions: in vivo, read-out: beta t1/2 (converted); procedure, shortened: as §2
[20] = Elimination half life in Wistar rat at 2 mg/kg, iv; type: ADME, organism-based; parameters: dose 2 mg/kg, route intravenous; conditions: in vivo, read-out: beta t1/2 (converted); procedure, shortened: as §2
Candida albicans = test: Antimicrobial activity against Candida albicans ARC527 at 100 uM; type: functional, organism-based; procedure, shortened: as §1
Streptococcus pneumoniae = test: Antimicrobial activity against Streptococcus pneumoniae ARC548 at 100 uM; type: functional, organism-based; procedure, shortened: as §1
[21] = Octanol-water partition coefficient, log D of the compound by shake-flask method; type: physicochemical
[22] = Intrinsic clearance in human liver microsomes at 1 uM up to 30 mins by LC-MS/MS analysis; type: ADME; conditions: read-out: CLH
Klebsiella pneumoniae = test: Antimicrobial activity against Klebsiella pneumoniae ARC1865 at 100 uM; type: functional, organism-based; procedure, shortened: as §1
[23] = Intrinsic clearance in rat cryopreserved hepatocytes assessed per 10^6 cells at 1 uM up to 120 mins by LC-MS/MS analysis; type: ADME, cell-based, Hepatocyte; conditions: read-out: CLH
[24] = Fraction unbound in human plasma at 20 uM after 18 hrs by equilibrium dialysis method; type: ADME, cell-free
Haemophilus influenzae [25] = test: Antimicrobial activity against Haemophilus influenzae ARC158 at 100 uM; type: functional, organism-based; procedure, shortened: as §1
Cytochrome P450 2C19 = Cytochrome P450 2C19 (Homo sapiens, UniProt P33261); test: Inhibition of CYP2C19 (unknown origin); type: ADME; procedure, shortened: as §3
Chain of Cytochrome P450 2C19 (P33261 whole entry): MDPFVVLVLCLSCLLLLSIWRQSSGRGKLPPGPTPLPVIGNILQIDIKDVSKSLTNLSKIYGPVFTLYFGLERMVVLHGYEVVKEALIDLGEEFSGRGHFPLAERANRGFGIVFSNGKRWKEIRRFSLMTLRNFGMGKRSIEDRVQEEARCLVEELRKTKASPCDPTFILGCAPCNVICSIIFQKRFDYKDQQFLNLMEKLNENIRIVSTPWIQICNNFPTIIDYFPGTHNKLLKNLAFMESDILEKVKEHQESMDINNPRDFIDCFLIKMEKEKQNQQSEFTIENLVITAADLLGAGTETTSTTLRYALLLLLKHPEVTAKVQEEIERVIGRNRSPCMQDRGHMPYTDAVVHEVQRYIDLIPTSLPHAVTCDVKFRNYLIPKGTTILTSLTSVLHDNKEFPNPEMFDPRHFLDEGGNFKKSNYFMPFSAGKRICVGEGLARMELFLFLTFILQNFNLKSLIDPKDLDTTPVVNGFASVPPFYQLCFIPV

[26] = Inhibition of Mycobacterium smegmatis recombinant DprE1 using farnesylphosphoryl-beta-D-ribofuranose as substrate assessed as conversion of amplex red to resorufin after 30 mins; parameters: species or system Mycolicibacterium smegmatis
Procedure, shortened: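 Msm DprE1 (thioredoxin-6His fusion of Msm Rv3790) at 75 nM, preincubated 30 min with 10 μM FAD. Buffer: 50 mM glycylglycine pH 8.5, 200 mM potassium glutamate, 0.002% Brij-35, 2% DMSO, 25 °C. Started with 300 μM farnesylphosphoryl-β-D-ribofuranose, 0.01 mg/mL HRP and 50 μM Amplex Red.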

[27] = Volume of distribution at steady state in Wistar rat at 2 mg/kg, iv; type: ADME, organism-based; parameters: dose 2 mg/kg, route intravenous; conditions: in vivo, read-out: Vdss; procedure, shortened: as §2
[28] = test system: Mycobacterium tuberculosis; test: Antimycobacterial activity against Mycobacterium tuberculosis H37Rv after 5 days by standard microdilution method; type: functional; conditions: 120 h
Staphylococcus aureus = test: Antimicrobial activity against Staphylococcus aureus ARC517 at 100 uM; type: functional, organism-based; procedure, shortened: as §1
Escherichia coli [29] = test: Antimicrobial activity against Escherichia coli ARC523 at 100 uM; type: functional, organism-based; procedure, shortened: as §1

## Cn1ncc(C(=O)N2CCC(Nc3cc(=O)n(C)c4ccccc34)CC2)c1Cl
[1]
  solubility at 24 h: 78 µM (≈ 31.2 µg/mL)
[2]
  Activity: inactive
Escherichia coli [3]
  Activity: inactive
Pseudomonas aeruginosa [4]
  Activity: inactive
[5]
  Cmax: 7 µM
[6]
  Papp A→B: 4 ×10⁻⁶ cm/s
[7]
  Activity: inactive
Cytochrome P450 2C9
  INH: > 30 µM
[8]
  AUC(0-inf): 3.4 µM·h
[9]
  Papp B→A: 23 ×10⁻⁶ cm/s
Cytochrome P450 3A4
  INH: > 30 µM
Pseudomonas aeruginosa [10]
  Activity: inactive
[11]
  IC50: > 33 µM
[12]
  Activity: inactive
[13]
  C0: 5.4 µM
[14]
  MCC at 72 h: > 100 µM
Cytochrome P450 2D6
  INH: > 30 µM
[15]
  AUC(0-inf): 19 µM·h
Haemophilus influenzae [16]
  Activity: inactive
Adenosine receptor A1
  IC50: 8 µM
[17]
  bioavailability: 100%
[18]
  clearance: 24.8 mL/min/kg
Cytochrome P450 1A2
  INH: > 30 µM
[19]
  half-life: 1.3 h
[20]
  half-life: 1.1 h
Candida albicans
  Activity: inactive
Streptococcus pneumoniae
  Activity: inactive
[21]
  logD: 2
[22]
  microsomal CLint at 1 µM: 14 µL/min/mg
Klebsiella pneumoniae
  Activity: inactive
[23]
  hepatocyte CLint at 1 µM: 8 µL/min/1e6 cells
[24]
  fraction unbound at 18 h, 20 µM: 0.03
Haemophilus influenzae [25]
  Activity: inactive
Cytochrome P450 2C19
  INH: > 30 µM
[26]
  IC50: 0.14 µM
[27]
  Vd: 1.2 L/kg
[28]
  MIC: 25 µM (≈ 10 µg/mL)
Staphylococcus aureus
  Activity: inactive
Escherichia coli [29]
  Activity: inactive
